Results: ChEMBL document CHEMBL1142735, “Discovery of a new series of centrally active tricyclic isoxazoles combining serotonin (5-HT) reuptake inhibition with alpha2-adrenoceptor blocking activity” (J Med Chem, 2005)

Legend:
[1] = molecular target: Sodium-dependent serotonin transporter (Homo sapiens, UniProt P31645); assay: Binding affinity for serotonin transporter
In short: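 Human platelet membranes (50 µg protein) in 50 mM Tris-HCl pH 7.4 with 120 mM NaCl and 5 mM KCl. Competition against [3H]paroxetine (0.5 nM), 60 min at 25 °C. Nonspecific binding defined with imipramine (1 µM). Filtration over 0.1% PEI-presoaked GF/B, washed with incubation buffer. Sigmoidal fit of specific binding; Ki via Cheng-Prusoff.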

[2] = molecular target: T1, Alpha-2C adrenergic receptor (Homo sapiens, UniProt P18825); assay: Binding affinity for alpha-2C adrenergic receptor
T1 sequence (P18825 whole entry): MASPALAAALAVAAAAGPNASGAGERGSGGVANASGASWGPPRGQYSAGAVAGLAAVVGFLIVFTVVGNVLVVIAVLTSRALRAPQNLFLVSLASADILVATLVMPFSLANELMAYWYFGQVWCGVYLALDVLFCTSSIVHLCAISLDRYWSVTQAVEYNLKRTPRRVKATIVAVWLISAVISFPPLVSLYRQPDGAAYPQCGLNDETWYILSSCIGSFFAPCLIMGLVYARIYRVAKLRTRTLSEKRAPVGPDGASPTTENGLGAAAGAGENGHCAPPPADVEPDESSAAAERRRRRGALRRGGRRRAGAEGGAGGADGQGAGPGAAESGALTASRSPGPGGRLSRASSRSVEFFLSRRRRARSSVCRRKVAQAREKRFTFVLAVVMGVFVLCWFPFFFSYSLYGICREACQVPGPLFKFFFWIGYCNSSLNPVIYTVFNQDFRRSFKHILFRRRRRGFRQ
In short: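 Human alpha2C receptor stably expressed in CHO cell membranes (5-10 µg protein) in 25 mM glycylglycine, pH 7.6. Competition against [3H]rauwolscine (1 nM), 30 min at 25 °C. Nonspecific binding defined with spiroxatrine (1 µM). Rapid filtration over GF/B, washed with ice-cold 50 mM Tris-HCl pH 8.0, scintillation counting. Sigmoidal curves fitted; Ki by Cheng-Prusoff.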

Sequence of Sodium-dependent serotonin transporter (P31645 whole entry): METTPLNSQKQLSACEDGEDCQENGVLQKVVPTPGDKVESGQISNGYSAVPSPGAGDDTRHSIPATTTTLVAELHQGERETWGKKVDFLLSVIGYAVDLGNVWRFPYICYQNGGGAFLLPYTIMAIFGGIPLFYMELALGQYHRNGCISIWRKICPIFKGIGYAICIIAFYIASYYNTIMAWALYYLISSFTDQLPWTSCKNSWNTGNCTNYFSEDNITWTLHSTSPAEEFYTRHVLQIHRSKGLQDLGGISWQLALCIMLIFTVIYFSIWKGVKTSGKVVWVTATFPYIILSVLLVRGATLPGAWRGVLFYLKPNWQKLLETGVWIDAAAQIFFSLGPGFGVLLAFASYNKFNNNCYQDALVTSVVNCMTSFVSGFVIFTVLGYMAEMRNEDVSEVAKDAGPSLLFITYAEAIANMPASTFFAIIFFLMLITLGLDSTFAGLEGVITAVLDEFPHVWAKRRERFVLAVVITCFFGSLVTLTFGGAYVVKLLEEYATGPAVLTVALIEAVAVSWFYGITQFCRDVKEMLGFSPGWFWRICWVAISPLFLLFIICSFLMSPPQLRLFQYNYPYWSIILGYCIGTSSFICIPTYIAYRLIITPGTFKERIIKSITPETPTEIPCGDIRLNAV

Ki [1] | Ki [2] | SMILES
5.7 nM | 0.2 nM | COCC(=O)Oc1ccc2c(c1)OC[C@@H]1C2=NO[C@H]1CN1CCN(C/C(C)=C/c2ccccc2)CC1
26 nM | 0.3 nM | C/C(=C\c1ccccc1)CN1CCN(C[C@@H]2ON=C3c4ccc(OC(=O)C5CC5)cc4OC[C@H]32)CC1
– | 0.2 nM | COc1ccc2c(c1)OC[C@@H]1C2=NO[C@H]1CN1CCN(C/C(C)=C/c2ccccc2)CC1
7.7 nM | 0.2 nM | CC(=O)Oc1ccc2c(c1)OC[C@@H]1C2=NO[C@H]1CN1CCN(C/C(C)=C/c2ccccc2)CC1
3.5 nM | – | C/C(=C\c1ccccc1)CN1CCN(C[C@@H]2ON=C3c4ccc(OCCN(C)C)cc4OC[C@H]32)CC1
12 nM | 1.6 nM | C/C(=C\c1ccccc1)CN1CCN(C[C@@H]2ON=C3c4ccc(OC(=O)C(C)(C)C)cc4OC[C@H]32)CC1
17 nM | 0.2 nM | CCOCCOCCOc1ccc2c(c1)OC[C@@H]1C2=NO[C@H]1CN1CCN(C/C(C)=C/c2ccccc2)CC1
41 nM | 0.5 nM | C=CC(=O)Oc1ccc2c(c1)OC[C@@H]1C2=NO[C@H]1CN1CCN(C/C(C)=C/c2ccccc2)CC1
3.6 nM | – | C/C(=C\c1ccccc1)CN1CCN(C[C@@H]2ON=C3c4ccc(O)cc4OC[C@H]32)CC1
154 nM | 1.6 nM | COc1cc2c(cc1OC)C1=NO[C@@H](CN3CCN(CCOc4ccc(F)cc4)CC3)[C@@H]1CN2
16 nM | 4.5 nM | CN1C[C@@H]2C(=NO[C@H]2CN2CCN(C/C=C/c3ccccc3)CC2)c2ccccc21
1.4 nM | 6.3 nM | COc1ccc2c(c1)C=C[C@@H]1C2=NO[C@H]1CN1CCN(Cc2ccc3ccccc3c2)CC1
23 nM | 2.7 nM | CCNC(=O)N1C[C@@H]2C(=NO[C@H]2CN2CCN(C/C=C/c3ccccc3)CC2)c2ccccc21
151 nM | 23 nM | COc1cc2c(cc1OC)C1=NO[C@@H](CN3CCN(Cc4ccc(Cl)cc4)CC3)[C@@H]1CN2
2.6 nM | 9.8 nM | CCOC(=O)N1C[C@@H]2C(=NO[C@H]2CN2CCN(C/C=C/c3ccccc3)CC2)c2ccccc21
1.5 nM | 12 nM | COc1cc2c(cc1OC)C1=NO[C@@H](CN3CCN(Cc4ccc5ccccc5c4)CC3)[C@@H]1CN2
104 nM | 4 nM | COc1cc2c(cc1OC)N(C)C[C@@H]1C2=NO[C@H]1CN1CCN(CCCC(C)=Cc2ccccc2)CC1
– | 1.7 nM | C(=C\c1ccccc1)/CN1CCN(C[C@@H]2ON=C3c4ccccc4OC[C@H]32)CC1
106 nM | 112 nM | C1=C[C@@H]2C(=NO[C@H]2CN2CCN(C/C=C/c3ccccc3)CC2)c2ccccc21
22 nM | > 1000 nM | COc1cc2c(cc1OC)C1=NO[C@@H](CN3CCN(Cc4ccc5ncccc5c4)CC3)[C@@H]1CN2
84 nM | 15 nM | C(=C\c1ccccc1)/CN1CCN(C[C@@H]2ON=C3c4ccccc4NC[C@H]32)CC1
7.3 nM | 3.9 nM | COc1ccc2c(c1)C=C[C@@H]1C2=NO[C@H]1CN1CCN(C/C=C/c2ccccc2)CC1
9.7 nM | 5.4 nM | COc1cc2c(cc1OC)C1=NO[C@@H](CN3CCN(C/C=C/c4ccccc4)CC3)[C@@H]1CN2
0.5 nM | 9.6 nM | c1ccc2c(c1)NC[C@@H]1C2=NO[C@H]1CN1CCN(Cc2ccc3ccccc3c2)CC1
8.9 nM | 0.1 nM | COc1cc2c(cc1OC)C1=NO[C@@H](CN3CCN(C/C(C)=C/c4ccccc4)CC3)[C@@H]1CN2
56 nM | 0.5 nM | C/C(=C\c1ccccc1)CN1CCN(C[C@@H]2ON=C3c4ccc(OC5CCCC5)cc4OC[C@H]32)CC1
13 nM | 0.5 nM | C/C(=C\c1ccccc1)CN1CCN(C[C@@H]2ON=C3c4ccc(OC(=O)c5ccncc5)cc4OC[C@H]32)CC1
61 nM | 11 nM | CC(=O)N1C[C@@H]2C(=NO[C@H]2CN2CCN(CCC/C=C/c3ccccc3)CC2)c2ccccc21
4.5 nM | 0.03 nM | COCCOc1ccc2c(c1)OC[C@@H]1C2=NO[C@H]1CN1CCN(C/C(C)=C/c2ccccc2)CC1
